# Measurements collected from several papers.
# Protocols differ between the studies behind these lines.
# Target: Serine/threonine-protein kinase N2 (PKN2, Homo sapiens, UniProt Q16513)
SMILES,assay,system,conditions,quantity,result
O=C(Nc1cnn(-c2csc(C(=O)NC3COC3)c2)c1)Nc1ccccc1Cl,"enzyme activity, inhibitor",,5 µM,remaining activity,112%
Oc1cccc(-c2nc(N3CCOCC3)c3oc4ncccc4c3n2)c1,"enzyme activity, inhibitor",,10 µM,remaining activity,71%
Cc1cc(C)c(-n2ccn3nc(-c4cccnc4)cc23)cc1NC(=O)c1cc(C#N)cc(S(F)(F)(F)(F)F)c1,"cell-free assay, competition with immobilised ligand",,0.1 µM,remaining binding,100%
COc1cc(-c2cc(-c3ccc(N4CCNCC4)cc3)cnc2C)cc(OC)c1OC,"enzyme activity, inhibitor",,1 µM,inhibition,1%
COc1cc(Nc2cnc(C#N)c(O[C@H](C)CN(C)C)n2)ncc1-c1cnn(C)c1,"enzyme activity, inhibitor, radiometric",,1 µM,remaining activity,87%
CN1CCC2(CC1)NC(=O)c1c(c3ccc(Cl)c(Cl)c3n1C)C2C#N (racemic),"thermal stability, DSF",,10 µM,ΔTm,2.5 °C
Cc1nc(Cc2cccc(C(F)(F)F)c2)sc1-c1ccc(C(N)=O)nc1,"cell-free assay, competition with immobilised ligand",,1 µM,remaining binding,91%
CCN(CC)CCNC(=O)c1c(C)[nH]c(/C=C2\C(=O)Nc3ccc(F)cc32)c1C,"enzyme activity, inhibitor",,0.3 µM,inhibition,24%
CNCc1ccc(-c2cc(-c3nc(-c4ccc(S(=O)(=O)C(C)C)cc4)cnc3N)on2)cc1,"enzyme activity, inhibitor",,2 µM,inhibition,82%
CNC(=O)c1cc(Oc2ccc(NC(=O)Nc3ccc(Cl)c(C(F)(F)F)c3)cc2)ccn1,"enzyme activity, inhibitor",,0.3 µM,inhibition,10%
COc1cc(Cl)c(C(=O)N[C@@H](CN[C@H]2CC[C@@H](N)CC2)Cc2ccc(C#N)cc2)cc1-c1ccc(CN[C@H](C)c2ccc(C)cc2)o1,"enzyme activity, inhibitor",,1 µM,remaining activity,102%
COc1cc(/C=C/C(=O)CC(=O)/C=C/c2ccc(O)c(OC)c2)ccc1O,"enzyme activity, inhibitor",,1 µM,activity vs control,114%
CCCS(=O)(=O)Nc1ccc(F)c(C(=O)c2c[nH]c3ncc(-c4ccc(Cl)cc4)cc23)c1F,"enzyme activity, inhibitor",,1 µM,inhibition,< 10%
Cc1ccc(NC(=O)c2ccc(C)c(C(F)(F)F)c2)cc1C#Cc1nn(C2CCC(O)CC2)c2ncnc(N)c12 (stereo not shown),cell-free assay,,10 µM,remaining signal,97%
O=c1nc(-c2ccccn2)sc2ccccc12,"binding, competition with immobilised ligand",,1 µM,remaining binding,100%
Cc1cc(NC(=O)c2cccc3cc(-c4cccc5[nH]nc(N)c45)ccc23)ccc1F,"enzyme activity, inhibitor",,0.1 µM,activity vs control,101%
N#CCCc1ccc2c(c1)-c1[nH]c3ccc([N+](=O)[O-])cc3c1CC(=O)N2,cell-free assay,,0.5 µM,remaining signal,77.9%
Cc1ccc(Nc2nccc(N(C)c3ccc4c(C)n(C)nc4c3)n2)cc1S(N)(=O)=O,"enzyme activity, inhibitor",,10 µM,inhibition,34%
Cn1c2c(Cl)c(Cl)ccc2c2cc[nH]c(=O)c21,"thermal stability, DSF",,10 µM,ΔTm,1.3 °C
O=C(NS(=O)(=O)c1ccc(NCC2CCOCC2)c([N+](=O)[O-])c1)c1ccc(N2CCN(Cc3ccc(C(F)(F)F)cc3-c3ccc(Cl)cc3)CC2)cc1Oc1cnc2[nH]ccc2c1,"cell-free assay, competition with immobilised ligand",,1 µM,remaining binding,93%
Cc1cnc(NC2CCOCC2)nc1-n1cnc(C(=O)NC(CN)c2cc(F)cc(Cl)c2)c1 (stereo not shown),"enzyme activity, inhibitor, radiometric",,1 µM,remaining activity,63%
CCCOc1ccc(OC)c(F)c1C(=O)c1ccc(C(=O)N[C@@H]2CNC[C@H]2NC(=O)c2ccc3[nH]ncc3c2)cc1,"enzyme activity, inhibitor",,0.1 µM,remaining activity,53%
CN1CC(Oc2cnc(C#N)cc2-c2ccn3nc(NC(=O)C4CC4)cc3c2)C1,"enzyme activity, inhibitor",,1 µM,inhibition,15%
c1ccc(CNc2nc(N3CCOc4ccccc43)nc3c2CCCC3)cc1,"target engagement in cells, inhibitor, chemoproteomics",,20 mM,inhibition,9.1%
CC(C)(C)c1nc2c(s1)c1nc(N)ncc1c1ccc(NS(=O)(=O)c3c(F)cccc3F)c(F)c12,"enzyme activity, inhibitor, radiometric",,1 µM,remaining activity,91%
CNc1cc(Oc2cc(C(=O)Nc3cc(N4CCN(C)CC4)cc(C(F)(F)F)c3)ccc2C)ncn1,"target engagement in cells, inhibitor, chemoproteomics",Huh-7,1 µM,inhibition,-99.7%
CO[C@H]1CC[C@H](CNc2ccc(S(=O)(=O)NC(=O)c3ccc(N4CCN(CC5=C(c6ccc(Cl)cc6)CC(C)(C)CC5)CC4)cc3Oc3cnc4[nH]ccc4c3)cc2[N+](=O)[O-])CC1,"cell-free assay, competition with immobilised ligand",,1 µM,remaining binding,97%
Nc1nc(NC2CCCCC2)sc1C(=O)c1ccccc1,"enzyme activity, inhibitor",,10 µM,remaining activity,98%
CN(C)c1ncnc(-c2ccc3nc(Nc4cc(CN5CCN(C(=O)CC(F)(F)F)CC5)ccn4)[nH]c3c2)c1Cl,"cell-free assay, competition with immobilised ligand",,1 µM,remaining binding,85%
O=S(=O)(c1cccc2cnccc12)N1CCCNCC1,cell-free assay,,0.5 µM,remaining signal,103%
CCS(=O)(=O)c1cc2cc(C[C@@](O)(CC(C)(C)c3ccc(F)cc3C(N)=O)C(F)(F)F)[nH]c2cn1,"cell-free assay, competition with immobilised ligand",,1 µM,remaining binding,85%
Nc1nc(Nc2ccccc2)sc1C(=O)c1c(F)cccc1F,"enzyme activity, inhibitor",,10 µM,remaining activity,57%
CCC(=O)N[C@H]1CC[C@@H](C(=O)N(C)c2ccc(-c3nc4ccccc4o3)cc2)C1,"cell-free assay, competition with immobilised ligand",,1 µM,remaining binding,100%
O=C(Nc1cnn(-c2csc(C(=O)NC3COC3)c2)c1)Nc1c(F)cccc1Cl,"enzyme activity, inhibitor",,5 µM,remaining activity,105%
